Results taken from ChEMBL document CHEMBL1926651, “Design, synthesis, antiviral and cytostatic evaluation of novel isoxazolidine nucleotide analogues with a 1,2,3-triazole linker” (Eur J Med Chem, 2012).
Active and inactive are the calls of the source. The rule behind the calls is not given here.

Columns and labels:
[1] = test system: Feline coronavirus; assay: Antiviral activity against Feline coronavirus infected in CrFK cells assessed as inhibition of viral plaque formation at 250 uM; format: functional, organism-based
In short: (§1)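 Confluent host cell monolayers were inoculated with 100 CCID50 of virus in the presence of test compound at serial dilutions (250, 50, 10, … μM). Viral cytopathicity was scored once it reached completion in untreated virus-infected controls.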

[2] = test system: Human alphaherpesvirus 1; assay: Antiviral activity against thymidine kinase-deficient acv-resistant Herpes simplex virus 1 KOS infected in human HEL cells assessed as inhibition of viral plaque formation at 250 uM; format: functional, organism-based
[3] = test system: Vaccinia virus; assay: Antiviral activity against Vaccinia virus infected in human HEL cells assessed as inhibition of viral plaque formation at 250 uM; format: functional, organism-based; settings: Orthopoxvirus vaccinia; in short: as §1
[4] = test system: Vero; assay: Cytotoxicity against african green monkey Vero cells assessed as change in cell morphology up to 100 uM; format: cell-based; settings: chlorocebus sabaeus
In short: (§2)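 Uninfected host-cell cultures were examined under the microscope. MCC was taken as the lowest compound concentration producing a detectable alteration of normal cell morphology, assessed at concentrations up to 100 μM.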

[5] = test system: Sindbis virus; assay: Antiviral activity against Sindbis virus infected in african green monkey Vero cells assessed as inhibition of viral plaque formation at 250 uM; format: functional, organism-based; in short: as §1
[6] = Cytotoxicity against CRFK cells assessed as change in cell morphology up to 100 uM; format: cell-based, Felis catus; settings: cat; in short: as §2
[7] = test system: Human betaherpesvirus 5; assay: Antiviral activity against Human cytomegalovirus AD169 infected in human HEL cells assessed as inhibition of viral plaque formation at 250 uM; format: functional, organism-based
[8] = test system: Human immunodeficiency virus 2; assay: Antiviral activity against Human immunodeficiency virus 2 infected in human CEM cells assessed as inhibition of virus-induced giant cell formation after 4 days by microscopic analysis; format: functional, organism-based; settings: CCRF-CEM
In short: (§3)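 CEM cells at about 3 × 10⁵ cells/cm³ were infected with 100 CCID50/mL of HIV-1(IIIB) or HIV-2(ROD), then seeded into wells holding test compound dilutions. After 4 days at 37 °C, virus-induced giant cell formation was scored microscopically.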

[9] = test system: Felid alphaherpesvirus 1; assay: Antiviral activity against Felid herpesvirus 1 infected in CrFK cells assessed as inhibition of viral plaque formation at 250 uM; format: functional, organism-based; in short: as §1
[10] = test system: Vesicular stomatitis virus; assay: Antiviral activity against Vesicular stomatitis virus infected in human HEL cells assessed as inhibition of viral plaque formation at 250 uM; format: functional, organism-based; in short: as §1
[11] = test system: Coxsackievirus B4; assay: Antiviral activity against Coxsackievirus B4 infected in human HeLa cells assessed as inhibition of viral plaque formation at 250 uM; format: functional, organism-based; in short: as §1
[12] = test system: Human alphaherpesvirus 2; assay: Antiviral activity against Herpes simplex virus 2 G infected in human HEL cells assessed as inhibition of viral plaque formation at 250 uM; format: functional, organism-based; settings: strain G
[13] = test system: Human immunodeficiency virus 1; assay: Antiviral activity against Human immunodeficiency virus 1 infected in human CEM cells assessed as inhibition of virus-induced giant cell formation after 4 days by microscopic analysis; format: functional, organism-based; settings: CCRF-CEM; in short: as §3
[14] = test system: HEL; assay: Cytotoxicity against human HEL cells assessed as change in cell morphology up to 100 uM; format: cell-based; in short: as §2
[15] = test system: Human alphaherpesvirus 1; assay: Antiviral activity against Herpes simplex virus 1 KOS infected in human HEL cells assessed as inhibition of viral plaque formation at 250 uM; format: functional, organism-based; in short: as §1
[16] = test system: Mammalian orthoreovirus 1; assay: Antiviral activity against Reovirus-1 infected in african green monkey Vero cells assessed as inhibition of viral plaque formation at 250 uM; format: functional, organism-based; in short: as §1
[17] = test system: Human respirovirus 3; assay: Antiviral activity against Parainfluenza-3 virus infected in african green monkey Vero cells assessed as inhibition of viral plaque formation at 250 uM; format: functional, organism-based; in short: as §1
[18] = test system: Human alphaherpesvirus 3; assay: Antiviral activity against thymidine kinase-positive Varicella Zoster virus Oka infected in human HEL cells assessed as inhibition of viral plaque formation at 250 uM; format: functional, cell-based; settings: strain Oka vaccine
[19] = test system: Coxsackievirus B4; assay: Antiviral activity against Coxsackievirus B4 infected in african green monkey Vero cells assessed as inhibition of viral plaque formation at 250 uM; format: functional, organism-based; in short: as §1
[20] = test system: MDCK; assay: Cytotoxicity against MDCK cells assessed as change in cell morphology up to 100 uM; format: cell-based, Canis lupus familiaris; settings: dog; in short: as §2
[21] = test system: HeLa; assay: Cytotoxicity against human HeLa cells 3 days by coulter counting; format: functional; settings: 72 h
In short: (§4)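 Cells were suspended at 300,000–500,000 cells/mL and added 1:1 to compound dilutions. Incubation was at 37 °C, 2 days for L1210 and 3 days for CEM, HeLa and HEL. Cells were counted with a Coulter counter. CC50 is the concentration inhibiting cell proliferation by 50%.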

[22] = test system: HEL; assay: Cytotoxicity against human HEL cells 3 days by coulter counting; format: functional; settings: 72 h; in short: as §4
[23] = test system: CCRF-CEM; assay: Cytotoxicity against human CEM cells 3 days by coulter counting; format: functional; settings: 72 h; in short: as §4
[24] = test system: L1210; assay: Cytotoxicity against mouse L1210 cells 2 days by coulter counting; format: functional; settings: L1210, 48 h; in short: as §4
[25] = test system: Human betaherpesvirus 5; assay: Antiviral activity against Human cytomegalovirus Davis infected in human HEL cells assessed as inhibition of viral plaque formation at 250 uM; format: functional, organism-based
[26] = test system: Punta Toro virus; assay: Antiviral activity against Punta Toro virus infected in african green monkey Vero cells assessed as inhibition of viral plaque formation at 250 uM; format: functional, organism-based
[27] = test system: HeLa; assay: Cytotoxicity against human HeLa cells assessed as change in cell morphology up to 100 uM; format: cell-based; in short: as §2
[28] = test system: Respiratory syncytial virus; assay: Antiviral activity against Respiratory syncytial virus infected in human HeLa cells assessed as inhibition of viral plaque formation at 250 uM; format: functional, organism-based; in short: as §1
[29] = test system: Vesicular stomatitis virus; assay: Antiviral activity against Vesicular stomatitis virus infected in human Hela cells assessed as inhibition of viral plaque formation at 250 uM; format: functional, organism-based
[30] = test system: Human alphaherpesvirus 3; assay: Antiviral activity against thymidine kinase-deficient Varicella Zoster virus 07/1 infected in human HEL cells assessed as inhibition of viral plaque formation at 250 uM; format: functional, organism-based

Compound	Activity [1]	Activity [2]	Activity [3]	Activity [5]	Activity [7]	Activity [8]	Activity [9]	Activity [10]	Activity [11]	Activity [12]	Activity [13]	Activity [15]	Activity [16]	Activity [17]	Activity [18]	Activity [19]	CC50 [21] [µM]	CC50 [22] [µM]	CC50 [23] [µM]	CC50 [24] [µM]	other results
CCOP(=O)(OCC)[C@@H]1C[C@@H](n2cc(-c3ccccc3)nn2)ON1C (racemic)	inactive	inactive	inactive	inactive	inactive	inactive	inactive	inactive	inactive	inactive	inactive	inactive	inactive	inactive	inactive	inactive	> 250	40	> 250	> 250	Activity [4]: Non-toxic; Activity [6]: Non-toxic; Activity [14]: Non-toxic; Activity [20]: Non-toxic; Activity [25]: inactive; Activity [26]: inactive; Activity [27]: Non-toxic; Activity [28]: inactive; Activity [29]: inactive; Activity [30]: inactive
CCOP(=O)(OCC)[C@@H]1C[C@@H](n2cc(-c3cccc(F)c3)nn2)ON1C (racemic)	inactive	inactive	inactive	inactive	inactive	inactive	inactive	inactive	inactive	inactive	inactive	inactive	inactive	inactive	inactive	inactive	≥ 250	40	> 250	≥ 250	Activity [4]: Non-toxic; Activity [6]: Non-toxic; Activity [14]: Non-toxic; Activity [20]: Non-toxic; Activity [25]: inactive; Activity [26]: inactive; Activity [27]: Non-toxic; Activity [28]: inactive; Activity [29]: inactive; Activity [30]: inactive
CCOP(=O)(OCC)[C@@H]1C[C@@H](n2cc(-c3ccc(F)cc3F)nn2)ON1C (racemic)	inactive	inactive	inactive	inactive	inactive	inactive	inactive	inactive	inactive	inactive	inactive	inactive	inactive	inactive	inactive	inactive	162	59	≥ 250	131	Activity [4]: Non-toxic; Activity [6]: Non-toxic; Activity [14]: Non-toxic; Activity [20]: Non-toxic; Activity [25]: inactive; Activity [26]: inactive; Activity [27]: Non-toxic; Activity [28]: inactive; Activity [29]: inactive; Activity [30]: inactive
CCOP(=O)(OCC)[C@@H]1C[C@@H](n2cc(-c3ccccn3)nn2)ON1C (racemic)	inactive	inactive	inactive	inactive	inactive	inactive	inactive	inactive	inactive	inactive	inactive	inactive	inactive	inactive	inactive	inactive	> 250	62	> 250	≥ 250	Activity [4]: Non-toxic; Activity [6]: Non-toxic; Activity [14]: Non-toxic; Activity [20]: Non-toxic; Activity [25]: inactive; Activity [26]: inactive; Activity [27]: Non-toxic; Activity [28]: inactive; Activity [29]: inactive; Activity [30]: inactive
CCOP(=O)(OCC)[C@@H]1C[C@@H](n2cc(-c3ccccc3F)nn2)ON1C (relative stereo)	inactive	inactive	inactive	inactive	inactive	inactive	inactive	inactive	inactive	inactive	inactive	inactive	inactive	inactive	inactive	inactive	202	73	> 250	120	Activity [4]: Non-toxic; Activity [6]: Non-toxic; Activity [14]: Non-toxic; Activity [20]: Non-toxic; Activity [25]: inactive; Activity [26]: inactive; Activity [27]: Non-toxic; Activity [28]: inactive; Activity [29]: inactive; Activity [30]: inactive
CCOP(=O)(OCC)[C@@H]1C[C@H](n2cc(Cn3cnc4c(N)ncnc43)nn2)ON1C (relative stereo)	inactive	inactive	inactive	inactive	inactive	inactive	inactive	inactive	inactive	inactive	inactive	inactive	inactive	inactive	inactive	inactive	≥ 250	> 100	> 250	147	Activity [25]: inactive; Activity [26]: inactive; Activity [28]: inactive; Activity [29]: inactive; Activity [30]: inactive
CCOP(=O)(OCC)[C@@H]1C[C@H](n2cc(C(=O)OC)nn2)ON1C (relative stereo)	inactive	inactive	inactive	inactive	inactive	inactive	inactive	inactive	inactive	inactive	inactive	inactive	inactive	inactive	inactive	inactive	> 250	> 100	> 250	166	Activity [25]: inactive; Activity [26]: inactive; Activity [28]: inactive; Activity [29]: inactive; Activity [30]: inactive
